# Source: PubChem
# UPR CHOP act – apoptotic UPR (CHOP) activation; CHO-CHOP luciferase reporter, luminescence; percent of tunicamycin response over DMSO baseline; activation, % at 10 µM; 330,000 tested, 0.34% active; AID 449763;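 active = at 10 µM dose, activation of 40% or more, normalized to positive control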
#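 measured by = luciferase luminescence | assay system = CHO-CHOP cells, stable luciferase reporter of PERK-eIF2a-CHOP signalling | amount = 500 reporter cells seeded per well | timing = 6 h compound exposure at 37 °C after overnight seeding | controls = positive tunicamycin 10 µg/mL, negative DMSO alone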
# CHOP inh – inhibitors of CHOP induction in ER stress response; inhibition, % at 10 µM; CHO-K1 CHOP-promoter luciferase, tunicamycin-induced, 15-18 h; 220,000 tested, 3.8% active; AID 2732;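 active = compounds that reduced the stress-induced luciferase reporter signal by more than about 70% of percent inhibition, limit read from the data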
# T cruzi repl – T. cruzi replication inhibition; T. cruzi beta-gal in NIH3T3, luminescence, 90 h; 300,000 tested, 1.4% active; inhibition, % (test concentration not listed); AID 1885;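 active = mean inhibition across valid replicates above about 55%, limit read from the data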;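 note: signal also drops with host cell toxicity which is not excluded here; higher percent means less beta-gal luminescence so fewer parasites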
#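 System: mouse NIH/3T3 fibroblasts infected with β-gal-expressing T. cruzi Tulahuen C4 / Input: NIH/3T3 cells, 5,000 per well / Buffer or medium: Low-serum DMEM with 2% FBS / Probe or stimulus: 5000 reporter trypomastigotes per well / Schedule: ≥90 h infection period, 3 h prior cell attachment / Measured by: GalScreen luminescence, 60 min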
# Dynein transport – dynein cargo transport inhibition. 3617.4 mouse cells, GR-EGFP nuclear translocation imaging; test concentration mostly 20 µM; stimulated with dexamethasone, 1 µM; hits give low values. z-score, hits read low. 220,000 tested, 0.47% active;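 active = plate z-score of nuclear minus cytoplasmic receptor signal below a set negative limit, without overly bright fluorescence or cell loss, cut at about -3.5 in these data, passing the limit was not always enough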;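 note: z-score of nuclear minus cytoplasmic ring GR-EGFP intensity difference per well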
#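 Buffer or medium: tet-free, stripped-serum medium; Also added: dexamethasone, 1.0 µM final; Technique: high-content fluorescence imaging after fixation; Times: 48 h induction, 1 h compound, 30 min dex at 37 °C; Read-out: per-cell GR-EGFP intensity, nucleus versus surrounding cytoplasmic ring, well-averaged.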
# Lmaj promast – reduces viability of Leishmania major promastigotes; resazurin fluorescence viability; inhibition, % at 10 µM; 200,000 tested, 9% active; AID 1063; in the data active = inhibition above about 50%;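 note: promastigotes grown with compound for 44 hours at 28 °C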
# UPR XBP1 act – adaptive UPR (XBP1) activation; activation, % at 20 µM; 330,000 tested, 0.33% active; CHO-XBP1 luciferase reporter, IRE1-XBP1 UPR activation, luminescence; percent of tunicamycin response, DMSO as zero;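 active = versus positive control, 20 µM dose yields 30% or more activation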
#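 incubation = overnight seeding at 37 °C, 6 h compound treatment at 37 °C | assay system = CHO-XBP1 cells stably carrying IRE1-XBP1-driven luciferase reporter | input = 1000 cells per well | detection = luciferase luminescence | dosing = single point, 20 µM final compound, 1% DMSO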
# UPR CHOP confirm – confirmation of apoptotic unfolded protein response (CHOP) activators. shares compounds with UPR CHOP act. CHO-CHOP cells, CHOP-luciferase reporter luminescence; percent of tunicamycin response, DMSO as zero. activation, % at 10 µM. 1,000 tested, 64% active. AID 463112; in the data active = activation above about 33%
# Hits are given with their value; i = inactive; ? = inconclusive; nt = not tested or not shown. The full list was thinned out, with hits kept by preference.
SMILES,UPR CHOP act,CHOP inh,T cruzi repl,Dynein transport,Lmaj promast,UPR XBP1 act,UPR CHOP confirm
O=C(N/N=C/c1ccccn1)c1cc([N+](=O)[O-])cc([N+](=O)[O-])c1,45,i,i,i,89,i,65
Cc1ccc(S(=O)(=O)Oc2cccc(/C=N/Nc3ccc(C(=O)O)cc3)c2)cc1,i,i,i,i,nt,i,nt
S=C(Nc1ccccn1)c1ccccn1,165,i,i,i,98,i,126
CC1CCCN(C(=O)c2ccc(S(=O)(=O)N3CCC(c4nc5ccccc5s4)CC3)cc2)C1 (stereo unspecified),i,nt,i,i,i,i,nt
Cc1cc(C)c(C(=O)N2CCC(N3CCC(C(=O)NC(C)C)CC3)CC2)o1,i,nt,i,nt,nt,i,nt
COc1cc(OC)cc(C(=O)NNC(=O)CN2C(=O)NC(C)(c3ccc(C)cc3)C2=O)c1 (stereo unspecified),i,nt,i,nt,nt,i,nt
Oc1ccc(/C=N/N2CCN(C3c4ccccc4-c4ccccc43)CC2)cc1O,102,91,i,i,nt,i,53
COc1cccc(CN2CCN(CCCc3ccccc3)C(CCO)C2)c1O (stereo unspecified),i,nt,i,nt,nt,i,nt
CC(O)COc1ccc(/C(=N/O)c2ccccc2)cc1 (stereo unspecified),i,i,i,i,i,i,nt
O=C1/C(=C/C=C/c2ccccc2)Oc2c1ccc(O)c2CN1CCN(CCO)CC1,i,i,i,i,nt,i,nt
CCN(C(=O)COC(=O)c1cccc(S(=O)(=O)NCc2ccccc2)c1)c1ccccc1,i,nt,nt,nt,nt,i,nt
Cn1nc(C(C)(C)C)cc1C(=O)NN1CCOCC1,i,nt,i,nt,nt,i,nt
CCN(CC)c1ccc(C(=O)OCc2cc(=O)oc3cc(O)ccc23)cc1,54,i,i,i,i,78,i
O=C(Nc1nc(-c2ccccn2)cs1)c1ccc(Cl)s1,90,nt,58,i,100,i,126
O/N=C/c1ccc(OCc2ccccc2)c(Cl)c1,i,i,i,i,i,i,nt
O=C(/C=C/c1ccc(O)c(O)c1)c1ccc(S(=O)(=O)N2CCCCCC2)cc1,90,i,i,i,95,i,i
CC(C)=NOc1nc(NC(=O)NS(=O)(=O)c2ccccc2Cl)nc(N(C)C)n1,i,nt,i,nt,nt,i,nt
CC(C)(C)n1nnnc1C(c1cccc(C#N)c1)N1CCCCCC1 (stereo unspecified),i,i,i,i,i,i,nt
COc1ccc(Br)cc1/C=N/NC(=O)c1ccco1,i,i,i,i,i,i,nt
Cc1ccc(NC(=O)c2ccc(Cl)c(N3C(=O)C=CC3=O)c2)cc1,88,i,nt,i,i,i,i
COCCn1c(SCC(=O)Nc2cc(C)on2)nnc1C(C)C,i,nt,i,nt,nt,i,nt
COc1ccc(/C=N/Nc2ncnc(Cl)c2N)cc1OC,i,i,i,i,i,i,nt
Cc1ccc(Sc2nc3ccc(C)cn3c(=O)c2/C=N/O)cc1,52,i,i,i,i,i,i
O=C(CCc1nnc2n(Cc3ccc(F)cc3)c(=O)c3ccccc3n12)N1CCN(c2ccccn2)CC1,i,nt,i,nt,nt,i,nt
Cc1[nH]nc(-c2ccc(O)cc2O)c1Oc1ccccc1,i,i,i,i,i,i,nt
SMILES,UPR CHOP act,CHOP inh,T cruzi repl,Dynein transport,Lmaj promast,UPR XBP1 act,UPR CHOP confirm
Cc1ccc(-c2ccc(/C=C/C(=O)c3ccccc3)o2)cc1,193,i,i,i,89,i,i
COc1cccc(Oc2cc(Cl)nc(N)n2)c1,i,nt,i,nt,nt,i,nt
C/C=C/C(=O)N[C@@H]1c2ccccc2CC[C@@H]1OCc1ccccc1,i,nt,nt,nt,nt,i,nt
NNC(=O)c1[nH]c2ccc(Cl)cc2c1-c1ccccc1,i,i,i,i,nt,i,nt
CCc1nc2ccccc2c(C(=O)OCC(=O)Nc2cccc(S(=O)(=O)N3CCOCC3)c2)c1C,i,i,i,i,i,i,nt
COc1cc2nc(=S)n3[nH]c(CCn4nc(C)cc4C)nc3c2cc1OC,132,i,i,i,i,i,98
O=C(COC(=O)c1ccccc1C(=O)c1ccc(Cl)c([N+](=O)[O-])c1)NC1CCCCCC1,85,93,?,i,i,i,36
O=c1oc2cc(Oc3c([N+](=O)[O-])cc(C(F)(F)F)cc3[N+](=O)[O-])ccc2c2c1CCCC2,54,95,i,-3.8,i,i,i
Cc1cc(C(=O)c2ccc(Cl)cc2)c(NC(=O)CCl)s1,50,i,i,i,i,i,46
COc1ccccc1/C=N/NC(=O)C(=O)Nc1ccccc1OC(F)(F)C(F)F,i,i,i,i,i,i,nt
Cc1ccccc1NC(=O)c1ccc(CN2CCc3ccccc3C2)cc1,i,i,i,i,i,i,nt
COc1cc(Cl)c(NC2=CC(=O)C(=O)c3ccccc32)c(OC)c1,51,nt,nt,nt,nt,i,i
CC(C)NC(=O)[C@H]1N2C(=O)c3ccccc3C2SC1(C)C (stereo partly specified),i,nt,i,nt,nt,i,nt
CN(CC(=O)Nc1cccc(F)c1)C(=O)CSc1ccccc1F,i,nt,i,nt,nt,i,nt
Cn1c(/C=C/c2ccc([N+](=O)[O-])o2)nc2ccccc2c1=O,127,nt,67,i,100,i,75
N=C1N(/N=C/c2ccccc2)C(=Nc2ccccc2)C(=S)N1c1ccccc1,76,i,i,i,i,i,i
CCCNC(=O)c1ccc2c(=O)c(O)c(-c3ccc(C)cc3)[nH]c2c1,i,i,i,i,nt,i,nt
COCCN=c1scc(-c2cccs2)n1/N=C/c1ccc(O)c(O)c1O,347,i,i,i,i,i,104
O=C1CC/C=C\C[C@@H](CC(=O)N(CCO)Cc2ccccc2)C(=O)N2CCC[C@H]2CO1,i,nt,nt,nt,nt,i,nt
Oc1ccc(-c2nc(-c3ccc(O)c(O)c3)cs2)cc1,146,nt,i,i,i,i,96
C/C(=N\NC(=O)c1ccncc1)c1cc2ccccc2o1,115,i,i,i,i,i,i
O=C(Nc1ccc2c(c1)COC2=O)c1ccc(Cl)c(Cl)c1,i,nt,i,nt,nt,i,nt
CN(C)Cc1c(O)ccc2c1O/C(=C\C=C\c1ccccc1)C2=O,97,i,i,i,nt,i,i
CCOC(=O)N1CCN(Cc2ccc(O)c3ncccc23)CC1,62,i,i,i,i,i,78
Cc1nnc(NC(=O)c2nc(S(=O)(=O)Cc3ccccc3)ncc2Cl)s1,41,nt,i,nt,nt,i,i
SMILES,UPR CHOP act,CHOP inh,T cruzi repl,Dynein transport,Lmaj promast,UPR XBP1 act,UPR CHOP confirm
Oc1ccc(Nc2nc(-c3ccc4ccccc4c3)cs2)cc1,63,nt,i,i,i,i,i
Cc1nn(-c2cccc3cccnc23)c(=O)c2ccccc12,45,i,i,i,i,i,i
CC(Oc1ccc(F)cc1)C(=O)Nc1ccc2ccccc2c1 (stereo unspecified),i,i,i,i,i,i,nt
Cc1ccc2oc(Nc3nc(-c4ccccc4)cc(=O)[nH]3)nc2c1,364,101,75,i,98,i,423
O=C1c2cccc3c([N+](=O)[O-])ccc(c23)C(=O)N1CCc1ccccn1,58,i,i,i,nt,i,i
O=C(NCCc1ccccc1)c1coc(=O)c(Br)c1,105,nt,i,nt,nt,i,73
